Measurements taken from PMC3444677 (Chemical research in toxicology, 2012).
Several values for one entry are separate records, joined by “and”; a condition that tells them apart may be missing. Equal entries are not always repeated.

Legend:
[1] = target: T1, hERG channel (Homo sapiens, UniProt Q12809); conditions: for Maximum inhibition of hERG currents: 1.9 μM, mean ± SEM, n = 3; for Rel. Pot., patch clamp: relative potency compared to AZA1
[2] = target: T1, hERG channel; conditions: for hERG binding of [3H]dofetilide relative to vehicle controls (reduced to): 10 μM; for Rel. Pot., channel binding: relative potency compared to AZA1
[3] = target: T1, hERG channel; conditions: for Thallium flux via hERG relative to vehicle controls (reduced to): 30 μM, mean ± SEM, n = 3; for Rel. Pot., thallium flux: relative potency compared to AZA1
[4] = tested on: Jurkat T lymphocyte cells; conditions: fold more potent than AZA1; cited from earlier work
[5] = target: F656T hERG1 channels (Homo sapiens, UniProt Q12809, F656T); assay: Two-electrode voltage clamp of F656T hERG1 channels in Xenopus oocytes; format: cell-based; conditions: 10 μM
[6] = target: WT hERG1 channels (Homo sapiens, UniProt Q12809); assay: Two-electrode voltage clamp of WT hERG1 channels in Xenopus oocytes; format: cell-based
[7] = target: T2, hEAG1 channels (Homo sapiens, UniProt O95259); assay: Two-electrode voltage clamp of hEAG1 channels in Xenopus oocytes; format: cell-based; conditions: 10 μM, n = 4
T2 sequence (O95259 1-962 isoform O95259-2): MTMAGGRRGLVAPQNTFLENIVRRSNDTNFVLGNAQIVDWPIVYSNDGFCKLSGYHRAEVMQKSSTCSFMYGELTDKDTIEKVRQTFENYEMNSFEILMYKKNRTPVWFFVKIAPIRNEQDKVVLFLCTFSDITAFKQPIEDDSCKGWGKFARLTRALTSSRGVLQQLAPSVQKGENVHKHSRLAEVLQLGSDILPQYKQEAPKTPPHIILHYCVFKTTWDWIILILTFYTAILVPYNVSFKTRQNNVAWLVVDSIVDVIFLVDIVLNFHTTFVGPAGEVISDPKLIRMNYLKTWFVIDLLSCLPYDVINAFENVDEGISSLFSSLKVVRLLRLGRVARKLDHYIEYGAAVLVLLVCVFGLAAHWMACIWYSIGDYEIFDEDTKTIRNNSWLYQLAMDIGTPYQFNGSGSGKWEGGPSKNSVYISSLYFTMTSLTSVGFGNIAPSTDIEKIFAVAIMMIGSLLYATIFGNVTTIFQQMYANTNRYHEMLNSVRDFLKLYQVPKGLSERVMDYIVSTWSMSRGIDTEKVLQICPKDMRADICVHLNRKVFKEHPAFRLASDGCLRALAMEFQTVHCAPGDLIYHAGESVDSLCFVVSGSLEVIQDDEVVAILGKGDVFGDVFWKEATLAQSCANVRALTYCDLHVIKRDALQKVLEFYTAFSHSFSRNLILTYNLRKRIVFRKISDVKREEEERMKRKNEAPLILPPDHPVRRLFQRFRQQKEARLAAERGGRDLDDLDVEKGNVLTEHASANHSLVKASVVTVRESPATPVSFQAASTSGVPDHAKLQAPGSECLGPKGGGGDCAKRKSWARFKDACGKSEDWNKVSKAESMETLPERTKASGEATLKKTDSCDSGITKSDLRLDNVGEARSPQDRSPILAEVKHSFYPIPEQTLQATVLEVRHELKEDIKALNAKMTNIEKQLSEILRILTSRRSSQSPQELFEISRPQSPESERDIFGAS
Summary of the method: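 Stage IV–V Xenopus oocytes were injected with ~0.2 ng WT or mutant hEAG1 cRNA, held 2–3 days at 18 °C in Barth's saline, and recorded by two-electrode clamp at 22–24 °C. Holding was −80 mV, with 2-s steps from −70 to +40 mV. G = end-of-pulse current/(Vt − Erev), divided by a Boltzmann-extrapolated control Imax, then Boltzmann-fitted for V0.5 and k.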

[8] = target: Y652A hERG1 channels (Homo sapiens, UniProt Q12809, Y652A); assay: Two-electrode voltage clamp of Y652A hERG1 channels in Xenopus oocytes; format: cell-based; conditions: 10 μM
[9] = 10 μM, during 37.8 s pulse to 0 mV

22-demethyl-azaspiracid [AZA3]
Maximum inhibition of hERG currents [1]: 79.7 ± 1.6%
Rel. Pot., patch clamp [1]: 1.0
hERG binding of [3H]dofetilide relative to vehicle controls (reduced to) [2]: 29.3 ± 1.6%
Thallium flux via hERG relative to vehicle controls (reduced to) [3]: 16.6 ± 0.50%
Rel. Pot., thallium flux [3]: 0.7
Cytotoxic potency relative to AZA1 [4]: 4.5 fold

C=C(C[C@@]12C[C@@H](C)C[C@H](O1)[C@H]1O[C@]3(C[C@H]1O2)NC[C@H](C)C[C@@H]3C)[C@H]1O[C@@](O)([C@@H](O)[C@@H]2C[C@H]3O[C@@]4(CC[C@]5(CC=C[C@@H](/C=C/CCC(=O)O)O5)O4)[C@H](C)C[C@H]3O2)[C@H](C)C[C@@H]1C [AZA1, azaspiracid]
Maximum inhibition of hERG currents [1]: 79.5 ± 1.8%
Rel. Pot., patch clamp [1]: 1.0
Slope factor k of G-Vt relationship ([5]; control 7.8 ± 0.1, n = 5): 7.3 ± 0.1
V0.5 of G-Vt relationship ([5]; control -31.0 ± 0.2 mV, n = 5): -32.6 ± 0.3 mV
Reduction of peak Itail ([5]; test potentials greater than -20 mV, n = 5): 7 ± 1%
Sensitivity of channel currents to toxin ([5]; test potentials negative to -20 mV): insensitive
hERG binding of [3H]dofetilide relative to vehicle controls (reduced to) [2]: 19.7 ± 1.4%
Rel. Pot., channel binding [2]: 1.0
Slope factor k of G-Vt relationship ([6]; 10 μM, control 8.1 ± 0.3, n = 6): 9.6 ± 0.3
V0.5 of G-Vt relationship ([6]; 10 μM, control -22.0 ± 0.5 mV, n = 6): -20.7 ± 0.5 mV
Amplitude of fast component of onset of block [6, 9]: 0.325
Amplitude of slow component of onset of block [6, 9]: 0.433
τfast of onset of current block [6, 9]: 2.96 s
τslow of onset of current block [6, 9]: 12.66 s
Peak outward hERG1 current, % of control ([6]; 10 μM, measured at -10 mV, oocytes, n = 6): 19.0 ± 2.4 % of control
Time constant of onset of hERG1 channel block (τonset) ([6]; 10 μM, repetitive 1-s pulses to 0 mV, oocytes): 1.5 min
Unblocked current, % of control ([6]; 10 μM, single long pulse to 0 mV after 4 min pulse-free incubation, 10 µM): 19% and 19.2%
Inhibition of peak Itail ([6]; 10 μM, tail currents at -70 mV, n = 6): 75 ± 2%
Tail current deactivation time constant, fast component ([6]; at -70 mV in the presence of AZA1 (control 249 ± 8 ms), n = 6): 205 ± 17 ms
Tail current deactivation time constant, slow component ([6]; at -70 mV in the presence of AZA1 (control 1003 ± 57 ms), n = 6): 745 ± 44 ms
Relative amplitude of the slow component of deactivation ([6]; in the presence of AZA1 (control 0.80 ± 0.02)): 0.72 ± 0.02
Thallium flux via hERG relative to vehicle controls (reduced to) [3]: 10.7 ± 0.56%
Rel. Pot., thallium flux [3]: 1.0
V0.5 of G-Vt relationship ([7]; control 4.6 ± 0.7 mV): 6.4 ± 0.9 mV
Slope factor k of G-Vt relationship ([7]; control 16.3 ± 0.6): 15.7 ± 0.7
Block of hEAG1 current ([7]; test potential +40 mV): 15 ± 0.8%
Shift of V0.5 for activation [8]: -5 mV
Slope factor k of G-Vt relationship ([8]; control 6.4 ± 0.3, n = 5): 7.3 ± 0.4
V0.5 of G-Vt relationship ([8]; control -20.7 ± 0.6 mV, n = 5): -26.0 ± 0.8 mV
Block of peak Itail ([8]; n = 5): 76 ± 3%

C=C(C[C@@]12C[C@@H](C)C[C@@H](O1)[C@H]1O[C@]3(C[C@H]1O2)NC[C@H](C)C[C@@H]3C)[C@H]1O[C@@](O)([C@@H](O)[C@@H]2C[C@H]3O[C@@]4(CC[C@]5(CC(C)=C[C@@H](/C=C/CCC(=O)O)O5)O4)[C@H](C)C[C@H]3O2)[C@H](C)C[C@@H]1C [AZA2, 8-methyl-azaspiracid]
Maximum inhibition of hERG currents [1]: 87.3 ± 0.95%
Rel. Pot., patch clamp [1]: 1.3
hERG binding of [3H]dofetilide relative to vehicle controls (reduced to) [2]: 22.3 ± 1.0%
Rel. Pot., channel binding [2]: 0.8
Thallium flux via hERG relative to vehicle controls (reduced to) [3]: 9.6 ± 0.79%
Rel. Pot., thallium flux [3]: 0.8
Cytotoxic potency relative to AZA1 [4]: 8.3 fold
